Residues, ends and D or L forms follow the SMILES beside them.
Each molecule was assayed on T98G (assay: Inhibition of [3H]glycine uptake in human T98G cells).
Format: functional, cell-based
In short: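 T98G cells (2 × 10⁴ cells/well) plated, held 24 h at 37 °C in humidified incubator; washed, then exposed at room temperature to 250 nM [³H]-glycine plus test sample for 15 min. Cells washed, lysed in 0.5 M NaOH, radioactivity read by scintillation counting. IC50 from nonlinear regression curve fit; means of two experiments.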
`CC[C@H](C)[C@@H]1NC(=O)[C@H](Cc2ccccc2)NC(=O)[C@H]([C@@H](C)CC)NC(=O)[C@H]([C@@H](C)CC)NC(=O)[C@H]([C@@H](C)CC)NC1=O` (cyclo(FIIII)) showed an IC50 of 655 nM.
`CC[C@H](C)[C@@H]1NC(=O)[C@H](Cc2ccccc2)NC(=O)[C@H]([C@@H](C)CC)NC(=O)[C@H]([C@@H](C)CC)NC(=O)[C@H]([C@@H](C)CC)NC(=O)[C@H]([C@@H](C)CC)NC1=O` (cyclo(FIIIII)) gave an IC50 of 1680 nM.
`CN(CC[C@@H](Oc1ccc(-c2ccccc2)cc1)c1ccc(F)cc1)CC(=O)O` was tested, and the IC50 was 4.8 nM.
`CC[C@H](C)[C@@H]1NC(=O)[C@H](Cc2ccccc2)NC(=O)[C@H]([C@H](CS(=O)(=O)O)C(C)=O)NC(=O)[C@H]([C@@H](C)CC)NC1=O` was tested, and the IC50 was 12.5 nM.
`CC[C@H](C)[C@@H]1NC(=O)[C@H](Cc2cn(OC)c3ccccc23)NC(=O)[C@H](CCCCC(C)=O)NC(=O)[C@H]2CCCCN2C1=O` gave an IC50 of 71.8 nM.
`CC[C@H](C)[C@@H]1NC(=O)[C@H](Cc2ccccc2)NC(=O)[C@H]([C@H](C)[C@@H](C)O)NC(=O)[C@H](C(C)C)NC1=O` showed an IC50 of 5.5 nM.
`CC[C@H](C)[C@H](N)C(=O)N[C@H](C(=O)N[C@H](C(=O)N[C@@H](Cc1ccccc1)C(=O)O)[C@@H](C)CC)[C@@H](C)CC` (H-IIIF-OH) gave an IC50 of 16400 nM.
`CC[C@H](C)[C@@H]1NC(=O)[C@H](Cc2ccccc2)NC(=O)[C@H]([C@@H](C)CC)NC(=O)[C@H]([C@@H](C)CC)NC1=O` (cyclo(FIII)) showed an IC50 of 21.2 nM.
Work on `CC(C)[C@@H]1NC(=O)[C@H](Cc2ccccc2)NC(=O)[C@H]([C@H](C)[C@@H](C)O)NC(=O)[C@H](C(C)C)NC1=O` yielded an IC50 of 4 nM.
In the case of `CC[C@H](C)[C@@H]1NC(=O)[C@H](Cc2ccccc2)NC(=O)[C@H]([C@H](C)[C@@H](C)O)NC(=O)[C@H]([C@@H](C)CC)NC1=O`, the IC50 is reported as 3.5 nM.
Molecule `CC[C@H](C)[C@@H]1NC(=O)[C@H](C(C)C)NC(=O)[C@H](Cc2ccccc2)NC(=O)[C@H]([C@H](C)[C@@H](C)O)NC1=O` has an IC50 of 5 nM.
